Experimental data from publication PMC7401491 (Investigative Ophthalmology & Visual Science, 2020).
Like-named read-outs stand apart in the source and are kept apart here. Ends that are not written are not given here.

B1: recombinant human S100 calcium binding protein S100A8 (untagged) (natural protein, UniProt P05109 1-93, looked up)
chain: MLTELEKALNSIIDVYHKYSLIKGNFHAVYRDDLKKLLETECPQYIRKKGADVWFKELDINTDGAVNFQEFLILVIKMGVAAHKKSHEESHKE
B3: cationic antimicrobial protein of 37 kDa (CAP37) (natural protein, human, UniProt P20160 27-248, looked up)
chain: IVGGRKARPRQFPFLASIQNQGRHFCGGALIHARFVMTAASCFQSQNPGVSTVVLGAYDLRRRERQSRQTFSISSMSENGYDPQQNLNDLMLLQLDREANLTSSVTILPLPLQNATVEAGTRCQVAGWGSQRSGGRLSRFPRFVNVTVTPEDQCRPNNVCTGVLTRRGGICNGDGGTPLVCEGLAHGVASFSLGPCGRGPDFFTRVALFRDWIDGVLNNPGP

Assays:
[1] = target: TLR4/MD-2 complex (Homo sapiens, UniProt O00206+Q9Y6Y9); assay: ELISA binding of His-tagged TLR4/MD-2 complex to coated proteins/peptides; settings: for Binding of TLR4/MD-2 to coated protein/peptide (in words): ELISA, TLR4/MD-2 at 10 nM, compared with BSA
TLR4/MD-2 complex, sequence (O00206 24-631 limits assumed): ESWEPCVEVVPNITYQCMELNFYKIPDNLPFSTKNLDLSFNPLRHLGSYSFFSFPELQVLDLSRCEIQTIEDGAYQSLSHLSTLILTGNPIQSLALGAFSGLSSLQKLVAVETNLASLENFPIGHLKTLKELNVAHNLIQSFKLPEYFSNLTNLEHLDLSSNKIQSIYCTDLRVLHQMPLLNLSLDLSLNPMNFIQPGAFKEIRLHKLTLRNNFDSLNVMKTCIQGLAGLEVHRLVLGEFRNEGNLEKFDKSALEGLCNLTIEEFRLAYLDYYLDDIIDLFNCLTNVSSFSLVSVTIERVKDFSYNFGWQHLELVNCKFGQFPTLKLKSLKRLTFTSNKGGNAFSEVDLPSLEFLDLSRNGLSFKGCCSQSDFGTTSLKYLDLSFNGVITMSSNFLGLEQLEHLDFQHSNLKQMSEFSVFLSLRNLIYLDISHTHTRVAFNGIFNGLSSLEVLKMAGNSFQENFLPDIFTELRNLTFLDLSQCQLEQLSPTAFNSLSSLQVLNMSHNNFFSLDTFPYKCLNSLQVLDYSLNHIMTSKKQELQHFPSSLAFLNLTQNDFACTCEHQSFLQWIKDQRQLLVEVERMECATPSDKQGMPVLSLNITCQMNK
TLR4/MD-2 complex, sequence (Q9Y6Y9 17-160 partner limits assumed): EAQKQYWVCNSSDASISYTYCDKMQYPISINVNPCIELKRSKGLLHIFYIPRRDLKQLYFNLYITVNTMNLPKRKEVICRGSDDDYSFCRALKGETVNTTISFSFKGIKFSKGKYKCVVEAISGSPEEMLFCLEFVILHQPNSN
Method in brief: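 ELISA against coated protein or peptide at 5 µg/ml (PBS pH 7.4; 2 h RT, then 4°C overnight), blocked with 3% BSA/PBST. Recombinant human TLR4/MD-2 complex, both chains His-tagged, 0–100 nM in PBST/0.1% BSA, 70 min at 37°C. Probed with anti-His mAb 1.0 µg/ml, then peroxidase secondary; OD 492 nm. 0-nM values subtracted; Kd derived; compared with BSA. Mean ± SEM, three independent experiments.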

[2] = target: T1, CAP37-derived peptide 20-44 (human); assay: ELISA
T1 sequence (P20160 46-70, looked up): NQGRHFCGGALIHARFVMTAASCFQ

[3] = target: CAP37-derived peptide 20-44 5RMP (human); assay: ELISA
[4] = target: CAP37-derived peptide 120-146 WH 5RMP (human); assay: ELISA
[5] = target: T2, CAP37-derived peptide 120-146 WH (human); assay: ELISA
T2 sequence (P20160 146-172 with Q131W R132H, looked up): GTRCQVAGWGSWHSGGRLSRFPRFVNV

[6] = target: T3, recombinant human TLR4/myeloid differentiation factor 2 (MD-2) complex (human, UniProt O00206 24-631; Q9Y6Y9 19-160); assay: ELISA
T3 sequence (O00206 24-631, chain 1 of 2): as the sequence (O00206 24-631 limits assumed) above
T3 sequence (Q9Y6Y9 19-160, chain 2 of 2): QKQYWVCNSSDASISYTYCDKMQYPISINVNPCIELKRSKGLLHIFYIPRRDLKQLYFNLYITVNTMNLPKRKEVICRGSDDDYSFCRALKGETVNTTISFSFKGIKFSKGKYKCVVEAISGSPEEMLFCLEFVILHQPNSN

[7] = target: B1; assay: ELISA
[8] = target: B3; assay: ELISA
[9] = target: T1, CAP37-derived peptide 20-44 (human); assay: ELISA; remark: listed apart in the source
[10] = target: CAP37-derived peptide 20-44 5RMP (human); assay: ELISA; remark: listed apart in the source
[11] = target: CAP37-derived peptide 120-146 WH 5RMP (human); assay: ELISA; remark: listed apart in the source
[12] = target: T2, CAP37-derived peptide 120-146 WH (human); assay: ELISA; remark: listed apart in the source
[13] = target: TLR4 (Homo sapiens, UniProt O00206); assay: HEK-Blue hTLR4 stimulation assay; assay type: cell-based; settings: HEK-hTLR4 cells
TLR4, sequence (O00206 24-839): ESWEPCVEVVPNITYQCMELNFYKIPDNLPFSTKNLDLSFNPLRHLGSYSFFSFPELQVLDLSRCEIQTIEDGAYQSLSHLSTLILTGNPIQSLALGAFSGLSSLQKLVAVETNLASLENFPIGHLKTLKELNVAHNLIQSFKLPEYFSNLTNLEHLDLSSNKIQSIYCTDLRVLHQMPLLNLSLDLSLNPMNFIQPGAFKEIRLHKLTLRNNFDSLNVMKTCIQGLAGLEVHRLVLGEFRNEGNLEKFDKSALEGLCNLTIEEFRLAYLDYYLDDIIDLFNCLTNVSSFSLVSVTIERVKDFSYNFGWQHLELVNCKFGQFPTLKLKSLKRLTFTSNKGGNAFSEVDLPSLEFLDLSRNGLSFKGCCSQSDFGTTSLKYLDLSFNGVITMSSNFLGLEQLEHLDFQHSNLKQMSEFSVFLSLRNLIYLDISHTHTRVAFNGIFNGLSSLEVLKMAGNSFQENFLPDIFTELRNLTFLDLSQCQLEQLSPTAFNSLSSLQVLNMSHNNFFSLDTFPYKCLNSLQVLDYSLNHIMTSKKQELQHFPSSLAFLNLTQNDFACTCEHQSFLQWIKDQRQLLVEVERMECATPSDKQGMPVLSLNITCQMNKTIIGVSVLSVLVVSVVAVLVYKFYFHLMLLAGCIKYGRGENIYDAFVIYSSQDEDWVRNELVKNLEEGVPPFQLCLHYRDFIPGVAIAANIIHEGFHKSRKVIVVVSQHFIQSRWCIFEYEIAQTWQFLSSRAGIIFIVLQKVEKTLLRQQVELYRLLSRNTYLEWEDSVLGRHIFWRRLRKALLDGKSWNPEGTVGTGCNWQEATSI
TLR4, sequence (Q9Y6Y9 17-160 partner limits assumed): as the sequence (Q9Y6Y9 17-160 partner limits assumed) above
Method in brief: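 HEK-Blue hTLR4 cells (human TLR4, MD-2, CD14, NF-κB/AP-1-driven SEAP), passages 3–15, detached with warm PBS and suspended serum-free at 1.4 × 10^5 cells/ml. Test compound in nuclease-free water at final 10 nM–100 µM; 24 h, 37°C, 5% CO2. SEAP read with Quanti-Blue, 3 h, OD 630 nm, normalised to BCA protein. Untreated background subtracted; expressed as % of 50-nM S100A9. Three experiments in triplicate.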

[14] = target: T3, recombinant human TLR4/myeloid …; assay: ELISA; remark: listed apart in the source
[15] = tested on: S100A8; assay: ELISA binding of CAP37 to S100A8; set-up: species or system human; settings: data not shown
[16] = tested on: TLR4 activation by S100A9; assay: HEK-Blue hTLR4 assay, effect on activation of TLR4 by 10-nM S100A9; assay type: cell-based, human

CG: cathepsin G purified from human neutrophils
Binding of TLR4/MD-2 to coated protein/peptide (in words) [1]: did not significantly interact

NE: neutrophil elastase purified from human neutrophils
Binding of TLR4/MD-2 to coated protein/peptide (in words) [1]: did not significantly interact

recombinant human TLR4/myeloid differentiation factor 2 (MD-2) complex (from UniProt O00206 24-631; Q9Y6Y9 19-160)
Kd [2]: 90.6 nM
Kd [3]: 270 nM
Kd [4]: 18.9 nM
Kd [5]: 229 nM

LDREANLTSSVTILPLPLQNATVEAGTR [95-122]
Binding of TLR4/MD-2 to coated protein/peptide (in words) [1]: only minimal interaction

B1
binding result [6]: binds

B2: recombinant human S100 calcium-binding protein A9 (S100A9), C-terminus 8-His tag (natural protein, UniProt P06702 1-114, looked up)
chain: MTCKMSQLERNIETIINTFHQYSVKLGHPDTLNQGEFKELVRKDLQNFLKKENKNEKVIEHIMEDLDTNADKQLSFEEFIMLMARLTWASHEKMHEGDEGPGHHHKPGLGEGTP
binding at 10 nM S100A9 relative to its binding to CAP37 [7]: 2 fold
Kd [8]: 9.2 nM
Kd [9]: 43.8 nM
Kd [10]: 23.5 nM
Kd [11]: 22.3 nM
Kd [12]: 37.3 nM

B3
Binding of TLR4/MD-2 to coated protein/peptide (in words) [1]: low, but specific, interaction
Fold lower affinity for TLR4 than for S100A9 ([1]; Kd 98 nM versus Kd 9.2 nM): ~10 fold
Fold higher concentration at which TLR4 activation begins, versus S100A9 [13]: approximately 100 fold
Concentration at which activation of TLR4 begins ([13]; 24 h, SEAP): 100 nM
Kd [14]: 98 nM
Interaction between CAP37 and S100A8 (in words) [15]: specific, but low, interaction
Decrease of TLR4 activation by S100A9 ([16]; CAP37 0.01 nM preincubated 1 hour with 10-nM S100A9, from 50% to 30%): ~20%
Decrease of TLR4 activation by S100A9 ([16]; CAP37 10 nM preincubated 1 hour with 10-nM S100A9): 10%
Decrease of TLR4 activation by S100A9 ([16]; CAP37 1 µM preincubated 1 hour with 10-nM S100A9): no decrease
